The text below walks through data of ChEMBL document CHEMBL1781961, “Synthesis and in vitro antibacterial activity of 7-(3-alkoxyimino-4-amino-4-methylpiperidin-1-yl) fluoroquinolone derivatives” (Eur J Med Chem, 2011).

SMILES strings stand for the structures. ≈ marks a conversion by molar mass, not a printed value.

The nature of series [1]: Cytotoxicity against MDCK cells after 48 hrs by CPE assay. Format: cell-based, Canis lupus familiaris. The note with it: dog. The essentials:
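MDCK cells kept in Minimum Essential Medium with Earle's salt plus 10% fetal bovine serum at 37 °C, 5% CO₂. […] Medium then replaced by assay medium with or without compound. After 48 h exposure, viability read by CPE assay. CC₅₀ calculated by Reed–Muench analysis.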

For series [2], the system named is Staphylococcus epidermidis. The series can be described thus: Antibacterial activity against 10^4 CFU methicillin-sensitive Staphylococcus epidermidis 09-6 after 18 hrs by CLSI agar dilution method. It counts as functional. The note with it: 09-6, 18 h.
In series [3] the test system is Enterococcus faecium. As to the kind of experiment: Antibacterial activity against 10^4 CFU Enterococcus faecium 06-7 after 18 hrs by CLSI agar dilution method. Format: functional. The note with it: 06-7, 18 h.
Series [4] concerns Staphylococcus aureus. The series can be described thus: Antibacterial activity against 10^4 CFU methicillin-resistant Staphylococcus aureus 08-1 after 18 hrs by CLSI agar dilution method. Conditions: 08-1, 18 h. It counts as functional.
Series [5] has as its system Staphylococcus aureus. As to the kind of experiment: Antibacterial activity against 10^4 CFU Staphylococcus aureus ATCC 25923 after 18 hrs by CLSI agar dilution method. Format: functional. The note with it: ATCC 25923, 18 h. In general terms: In agar dilution, organisms are placed on agar that contains the substance at set levels.
For series [6], the system named is Escherichia coli. The series can be described thus: Antibacterial activity against 10^4 CFU Escherichia coli ATCC 25922 after 18 hrs by CLSI agar dilution method. Format: functional. Conditions: ATCC 25922, 18 h.
For series [7], the system named is Escherichia coli. The series can be described thus: Antibacterial activity against 10^4 CFU Escherichia coli 08-21 after 18 hrs by CLSI agar dilution method. The note with it: 08-21, 18 h. Format: functional.
For series [8], the system named is Pseudomonas aeruginosa. As to the kind of experiment: Antibacterial activity against 10^4 CFU Pseudomonas aeruginosa 09-32 after 18 hrs by CLSI agar dilution method. It counts as functional. Conditions: 09-32, 18 h.
Series [9] has as its system Staphylococcus aureus. The series can be described thus: Antibacterial activity against 10^4 CFU methicillin-sensitive Staphylococcus aureus 08-1 after 18 hrs by CLSI agar dilution method. It counts as functional. Conditions: 08-1, 18 h.
Series [10] deals with Enterococcus faecalis. The series can be described thus: Antibacterial activity against 10^4 CFU Enterococcus faecalis 08-10 after 18 hrs by CLSI agar dilution method. Format: functional. Conditions: 08-10, 18 h.
Series [11] deals with Klebsiella pneumoniae. The series can be described thus: Antibacterial activity against 10^4 CFU Klebsiella pneumoniae 09-23 after 18 hrs by CLSI agar dilution method. It counts as functional. The note with it: 09-23, 18 h.
Series [12] concerns Pseudomonas aeruginosa. The series can be described thus: Antibacterial activity against 10^4 CFU Pseudomonas aeruginosa ATCC 27853 after 18 hrs by CLSI agar dilution method. Conditions: ATCC 27853, 18 h. It counts as functional.
Series [13] has as its system Klebsiella pneumoniae. As to the kind of experiment: Antibacterial activity against 10^4 CFU Klebsiella pneumoniae 09-22 after 18 hrs by CLSI agar dilution method. It counts as functional. The note with it: 09-22, 18 h.
Series [14] concerns Enterococcus faecalis. As to the kind of experiment: Antibacterial activity against 10^4 CFU Enterococcus faecalis 08-12 after 18 hrs by CLSI agar dilution method. Format: functional. The note with it: 08-12, 18 h.
The test system of series [15] is Enterococcus faecium. As to the kind of experiment: Antibacterial activity against 10^4 CFU Enterococcus faecium 08-2 after 18 hrs by CLSI agar dilution method. Conditions: 08-2, 18 h. It counts as functional.
In the next series the test system is Streptococcus pneumoniae. As to the kind of experiment: Antibacterial activity against 10^4 CFU Streptococcus pneumoniae 08-4 after 18 hrs by CLSI agar dilution method. The note with it: 08-4, 18 h. It counts as functional.
Series [16] has as its system Staphylococcus epidermidis. The series can be described thus: Antibacterial activity against 10^4 CFU methicillin-resistant Staphylococcus epidermidis 09-2 after 18 hrs by CLSI agar dilution method. Format: functional. Conditions: 09-2, 18 h.

The term CC50 denotes the concentration at which the toxic effect on the cells reaches its halfway point. As usually defined, the MIC is the lowest concentration that inhibits growth of the organism. The low end stands for a more susceptible organism, the high end for a less susceptible organism. Turning to `CCO/N=C1\CN(c2c(F)cc3c(=O)c(C(=O)O)cn(C4CC4)c3c2OC(F)F)CCC1(C)N` (configuration not stated), half-maximal cytotoxicity in series [1] (CC50 at 48 h) was put at 518 µM. In addition, the MIC in [2] stood at 0.25 µg/mL (≈ 0.518 µM); with Enterococcus faecium [3], 128 µg/mL (≈ 265 µM); against Staphylococcus aureus [4], 0.25 µg/mL (≈ 0.518 µM); with Staphylococcus aureus [5] it was 0.125 µg/mL (≈ 0.259 µM); against Escherichia coli [6], 16 µg/mL (≈ 33.2 µM); against Escherichia coli [7], 128 µg/mL (≈ 265 µM). In addition, the minimal inhibitory concentration (MIC) in the series on Pseudomonas aeruginosa [8] is 16 µg/mL (≈ 33.2 µM); against Staphylococcus aureus [9], 0.25 µg/mL (≈ 0.518 µM); in the series on Enterococcus faecalis [10], 8 µg/mL (≈ 16.6 µM); in the series with Klebsiella pneumoniae [11], 8 µg/mL (≈ 16.6 µM); in the series with Pseudomonas aeruginosa [12], 4 µg/mL (≈ 8.29 µM); against Klebsiella pneumoniae [13] it was 16 µg/mL (≈ 33.2 µM). For the same compound, the MIC was determined as 32 µg/mL (≈ 66.3 µM) in the series on Enterococcus faecalis [14], 128 µg/mL (≈ 265 µM) with Enterococcus faecium [15], 0.25 µg/mL (≈ 0.518 µM) in the series on Streptococcus pneumoniae and 0.25 µg/mL (≈ 0.518 µM) in series [16].
The compound `CCO/N=C1\CN(c2c(F)cc3c(=O)c(C(=O)O)cn(C4CC4)c3c2OC)CCC1(C)N` (configuration not stated) registered a cytotoxic concentration (CC50) at 48 h in [1] of 280 µM. Also, the MIC in [2] was 0.25 µg/mL (≈ 0.56 µM); with Enterococcus faecium [3] it was 128 µg/mL (≈ 287 µM); with Staphylococcus aureus [4] it was 0.25 µg/mL (≈ 0.56 µM); against Staphylococcus aureus [5], 0.25 µg/mL (≈ 0.56 µM); in the series with Escherichia coli [6] it was 128 µg/mL (≈ 287 µM); in the series with Escherichia coli [7] it was above 128 µg/mL. Moreover, the minimum inhibitory concentration (MIC) with Pseudomonas aeruginosa [8] was 0.5 µg/mL (≈ 1.12 µM); against Staphylococcus aureus [9] it was 0.25 µg/mL (≈ 0.56 µM); in the series on Enterococcus faecalis [10], 1 µg/mL (≈ 2.24 µM); with Klebsiella pneumoniae [11] it was above 128 µg/mL; against Pseudomonas aeruginosa [12] it was 4 µg/mL (≈ 8.96 µM); in the series with Klebsiella pneumoniae [13] it was 1 µg/mL (≈ 2.24 µM). The minimum inhibitory concentration (MIC) amounted to 128 µg/mL (≈ 287 µM) against Enterococcus faecalis [14], 64 µg/mL (≈ 143 µM) in the series with Enterococcus faecium [15], 0.25 µg/mL (≈ 0.56 µM) in the series on Streptococcus pneumoniae and 0.25 µg/mL (≈ 0.56 µM) in series [16].
`CO/N=C1\CN(c2c(F)cc3c(=O)c(C(=O)O)cn4c3c2OC[C@@H]4C)CCC1(C)N` (some centres not stated) came in with a CC50 at 48 h in [1] of 1510 µM. For the same compound, the minimum inhibitory concentration (MIC) in [2] is 0.25 µg/mL (≈ 0.597 µM); in the series on Enterococcus faecium [3], above 128 µg/mL; with Staphylococcus aureus [4], 0.25 µg/mL (≈ 0.597 µM); against Staphylococcus aureus [5], 0.25 µg/mL (≈ 0.597 µM); in the series on Escherichia coli [6], 128 µg/mL (≈ 306 µM); against Escherichia coli [7], above 128 µg/mL. Also, the MIC against Pseudomonas aeruginosa [8] was 128 µg/mL (≈ 306 µM); against Staphylococcus aureus [9], 0.25 µg/mL (≈ 0.597 µM); against Enterococcus faecalis [10], 16 µg/mL (≈ 38.2 µM); in the series with Klebsiella pneumoniae [11] it was above 128 µg/mL; with Pseudomonas aeruginosa [12], 8 µg/mL (≈ 19.1 µM); against Klebsiella pneumoniae [13], 2 µg/mL (≈ 4.78 µM). Besides, the MIC against Enterococcus faecalis [14] was above 128 µg/mL; with Enterococcus faecium [15], above 128 µg/mL; in the series on Streptococcus pneumoniae, 0.25 µg/mL (≈ 0.597 µM); in series [16], 0.25 µg/mL (≈ 0.597 µM).
`CCO/N=C1\CN(c2c(F)cc3c(=O)c(C(=O)O)cn4c3c2OC[C@@H]4C)CCC1(C)N` (some centres not stated) registered a CC50 at 48 h in series [1] of 1160 µM. In addition, the minimal inhibitory concentration (MIC) in series [2] was 0.25 µg/mL (≈ 0.578 µM); against Enterococcus faecium [3], above 128 µg/mL; in the series on Staphylococcus aureus [4] it was 0.25 µg/mL (≈ 0.578 µM); against Staphylococcus aureus [5] it was 0.25 µg/mL (≈ 0.578 µM); against Escherichia coli [6], 32 µg/mL (≈ 74 µM); in the series with Escherichia coli [7], 64 µg/mL (≈ 148 µM). Besides, the MIC against Pseudomonas aeruginosa [8] stood at 64 µg/mL (≈ 148 µM); in the series on Staphylococcus aureus [9] it was 0.25 µg/mL (≈ 0.578 µM); in the series on Enterococcus faecalis [10], 32 µg/mL (≈ 74 µM); against Klebsiella pneumoniae [11], 2 µg/mL (≈ 4.62 µM); against Pseudomonas aeruginosa [12], 4 µg/mL (≈ 9.25 µM); against Klebsiella pneumoniae [13] it was 64 µg/mL (≈ 148 µM). Moreover, the MIC in the series with Enterococcus faecalis [14] came out at 64 µg/mL (≈ 148 µM); in the series on Enterococcus faecium [15], 32 µg/mL (≈ 74 µM); against Streptococcus pneumoniae it was 2 µg/mL (≈ 4.62 µM); in series [16], 0.25 µg/mL (≈ 0.578 µM).
As to `COc1c(N2CCNC(C)C2)c(F)cc2c(=O)c(C(=O)O)cn(C3CC3)c12` (configuration not stated) [GATIFLOXACIN], the CC50 at 48 h in series [1] is 396 µM. For the same compound, the minimal inhibitory concentration (MIC) was 0.25 µg/mL (≈ 0.666 µM) in series [2]; 4 µg/mL (≈ 10.7 µM) in the series with Enterococcus faecium [3]; 0.25 µg/mL (≈ 0.666 µM) in the series with Staphylococcus aureus [4]; 0.06 µg/mL (≈ 0.16 µM) against Staphylococcus aureus [5]; 4 µg/mL (≈ 10.7 µM) against Escherichia coli [6]; 8 µg/mL (≈ 21.3 µM) with Escherichia coli [7]. Further, the MIC came out at 16 µg/mL (≈ 42.6 µM) with Pseudomonas aeruginosa [8]; 0.06 µg/mL (≈ 0.16 µM) in the series on Staphylococcus aureus [9]; 8 µg/mL (≈ 21.3 µM) with Enterococcus faecalis [10]; 2 µg/mL (≈ 5.33 µM) in the series on Klebsiella pneumoniae [11]; 1 µg/mL (≈ 2.66 µM) against Pseudomonas aeruginosa [12]; 0.25 µg/mL (≈ 0.666 µM) in the series on Klebsiella pneumoniae [13]. For the same compound, the minimal inhibitory concentration (MIC) with Enterococcus faecalis [14] was 4 µg/mL (≈ 10.7 µM); against Enterococcus faecium [15], 2 µg/mL (≈ 5.33 µM); in the series with Streptococcus pneumoniae it was 0.25 µg/mL (≈ 0.666 µM); in series [16] it was 0.25 µg/mL (≈ 0.666 µM).
As for `CO/N=C1\CN(c2nc3c(cc2F)c(=O)c(C(=O)O)cn3C2CC2)CC1CN` (configuration not stated) [GEMIFLOXACIN], the CC50 at 48 h in series [1] came to 321 µM. Moreover, the MIC in [2] turned out to be 0.25 µg/mL (≈ 0.642 µM); in the series on Enterococcus faecium [3] it was 16 µg/mL (≈ 41.1 µM); with Staphylococcus aureus [4] it was 0.25 µg/mL (≈ 0.642 µM); in the series on Staphylococcus aureus [5], 0.125 µg/mL (≈ 0.321 µM); against Escherichia coli [6], 4 µg/mL (≈ 10.3 µM); with Escherichia coli [7], 16 µg/mL (≈ 41.1 µM). The MIC in the series with Pseudomonas aeruginosa [8] worked out at 0.25 µg/mL (≈ 0.642 µM); in the series with Staphylococcus aureus [9], 0.06 µg/mL (≈ 0.154 µM); in the series with Enterococcus faecalis [10], 16 µg/mL (≈ 41.1 µM); in the series with Klebsiella pneumoniae [11], 8 µg/mL (≈ 20.5 µM); in the series on Pseudomonas aeruginosa [12] it was 2 µg/mL (≈ 5.14 µM); in the series on Klebsiella pneumoniae [13], 8 µg/mL (≈ 20.5 µM). Moreover, the MIC with Enterococcus faecalis [14] amounted to 16 µg/mL (≈ 41.1 µM); with Enterococcus faecium [15], 2 µg/mL (≈ 5.14 µM); against Streptococcus pneumoniae, 0.25 µg/mL (≈ 0.642 µM); in series [16], 0.125 µg/mL (≈ 0.321 µM).
